Ends that are not written are not given here.
What was measured:
rat erythrocytes = experiment: Hemolysis assay; assay type: cell-based, Sprague-Dawley rats; conditions: for concentration inducing hemolysis relative to MICs: hemolytic concentration / MIC
Outline: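 Sprague-Dawley rat blood was drawn from the abdominal aorta into heparin. RBCs were centrifuged, washed and made up as a 10% suspension in saline. Peptides, twofold-diluted in saline, were incubated with the RBCs at 37°C for 1 h, then spun 10 min, and supernatant A540 was read. Controls were saline (0%) and 1% Triton X-100 (100%). Hemolysis % = (Am − An)/(Ap − An) × 100.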

mammalian cells = experiment: Cytotoxicity assay; assay type: cell-based, human; conditions: for cytotoxicity: in words, MTT, HaCaTs and HUVECs, 24 h; for concentration inducing cytotoxicity relative to MICs: cytotoxic concentration / MIC
Outline: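 HUVECs and HaCaTs in log phase were trypsinised, adjusted to 5 × 10^4 cells/ml, seeded and left to adhere overnight. Cells were exposed to a range of peptide concentrations (peptides in sterile water) for 24 h at 37°C, 5% CO2, with untreated wells as controls. MTT (5 mg/ml stock) was added for 4 h, the supernatant was removed, formazan was dissolved in DMSO, and A490 was read.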

[1] = test system: six strains of pathogenic fungi and five strains of pathogenic bacteria; experiment: MIC determination, whole panel of fungi and bacteria; assay type: cell-based; conditions: in words
A. baumannii = experiment: Murine lung infection; assay type: in vivo, BALB/c mice; conditions: 40 mg/kg intravenously for three consecutive days
A. baumannii GD003 = experiment: Drug resistance development, serial passage; assay type: cell-based, Acinetobacter baumannii; conditions: A. baumannii GD003, serial passage at sub-MIC for 30 days, 96-well plates
Outline: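 A. baumannii GD003 was activated in liquid culture and grown 12 h. It was diluted to 5 × 10^5 cells/ml in MHB and tested by broth microdilution in 96-well plates (37°C, 24 h; MIC = lowest concentration with no visible growth). Cells from the half-MIC well were carried into the next round and the MIC was re-measured, repeating over 30 days.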

| Sequence | hemolytic activity (rat erythrocytes; in words, 10% rat RBC, 37°C, 1 h (Fig. 3A)) | cytotoxicity (mammalian cells) | antimicrobial activity [1] | concentration with hemolytic activity (rat erythrocytes; 10% rat RBC, 37°C, 1 h) | concentration inducing hemolysis relative to MICs (rat erythrocytes) | concentration inducing cytotoxicity relative to MICs (mammalian cells) | H&E staining of off-target tissues (heart, liver, kidney) (A. baumannii) | MIC after 30 passages of induced resistance (A. baumannii GD003) |
| --- | --- | --- | --- | --- | --- | --- | --- | --- |
| GIWDMIRKVRTVIRKAKQIKTFINGKGVQ [AMP-11] | potent hemolytic activity | moderate cytotoxicity |  |  |  |  |  |  |
| VTFVRLAGVASAVKTKAG [peptide 26] |  |  | lacks antimicrobial activity |  |  |  |  |  |
| WFHFFQRGSYNGI [AMP-29] |  | low cytotoxicity |  | 50 µM | 4 fold | > 32 fold |  |  |
| WLGSKIKAAKMKVGMWGAVGLRHN [AMP-24] |  | low cytotoxicity |  |  | at least 32 fold | at least 32 fold | no obvious immune cell infiltrations were observed | 12.5 µM |
